{"source": "paper PMC8911105", "about": "(Journal of Pharmaceutical Investigation, 2022)", "key": {"[1]": {"experiment": "Body weight of rats during 1,25", "type": "in vivo, rat", "conditions": "after pretreatment with 1,25(OH)2D3 2.56 nmol/kg/day for four days"}, "rat OCTN1 (rOCTN1)": {"test_system": "rat OCTN1 (rOCTN1)", "experiment": "RT-qPCR of rOCTN1 mRNA expression in organs of 1,25", "type": "in vivo", "conditions": "for Decrease in rOCTN1 mRNA expression level compared to control rats: 2.56 nmol/kg/day i.p. for four days, normalized to GAPDH"}, "[2]": {"conditions": "humans; oral administration; ref Cheah et al. [2017]; cited from earlier work"}, "[3]": {"experiment": "Basal level of endogenous ergothioneine in plasma, urine and tissues", "type": "in vivo, rat", "conditions": "for Decrease in Kp of basal endogenous ergothioneine after 1,25(OH)2D3 pretreatment: treated vs control", "procedure,_shortened": "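Rats got 1,25(OH)2D3 2.56 nmol/kg/day for four days, with no ergothioneine given. Tail-vein blood (0.3 mL) was drawn 30 min before each dose and at the same time on days 5–6. Urine was collected over 24 h from day 5 to 6, and seven tissues were taken on day 6. LC-MS/MS was run with a 2–10,000 ng/mL calibration (LLOQ 2 ng/mL). n = 5 control, 6 treated; means ± SD; unpaired two-tailed t-test.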"}, "[4]": {"type": "in vivo, rat", "procedure,_shortened": "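After four days of 1,25(OH)2D3 pretreatment, rats under ip Zoletil/Rompun (20 mg/kg) had femoral vein and artery cannulated. Aqueous ergothioneine (2 mg/mL) was given at 2 mg/kg IV. Plasma was sampled 0–1,440 min with heparinized-saline replacement. Plasma and urine were diluted 50- and 100-fold with 1% BSA for LC-MS/MS. AUC, CL, Vss and MRT came from non-compartmental analysis. Kp fold change was exogenous over basal Kp.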"}, "[5]": {"conditions": "mice; oral administration; ref Kato et al. [2010]; cited from earlier work"}, "[6]": {"conditions": "brain, 1,25(OH)2D3-treated rats"}, "[7]": {"conditions": "heart, 1,25(OH)2D3-treated rats"}, "[8]": {"conditions": "kidney, 1,25(OH)2D3-treated rats"}, "[9]": {"conditions": "muscle, 1,25(OH)2D3-treated rats"}, "[10]": {"conditions": "spleen, 1,25(OH)2D3-treated rats"}, "[11]": {"conditions": "2 mg/kg IV, 1,25(OH)2D3-treated rats"}}, "note": "Read-outs that look alike come from different tables or passages of the source.", "data": [{"molecule": "C=C1/C(=C\\C=C2/CCC[C@]3(C)[C@@H]([C@H](C)CCCC(C)(C)O)CC[C@@H]23)C[C@@H](O)C[C@@H]1O", "note": "[1,25(OH)2D3, 1α,25-dihydroxyvitamin D3]", "values": [{"measurement": "Weight gain compared with control rats", "setting": "[1]", "result": "significantly lower"}, {"measurement": "Decrease in rOCTN1 mRNA expression level compared to control rats", "setting": "rat OCTN1 (rOCTN1); brain", "result": 27, "unit": "%"}, {"measurement": "Decrease in rOCTN1 mRNA expression level compared to control rats", "setting": "rat OCTN1 (rOCTN1); kidney", "result": 77, "unit": "%"}, {"measurement": "Change in rOCTN1 mRNA levels", "setting": "rat OCTN1 (rOCTN1); other tissues, such as the liver, spleen, and heart", "result": "no significant changes"}]}, {"molecule": "C[N+](C)(C)[C@@H](Cc1c[nH]c(=S)[nH]1)C(=O)[O-]", "note": "[ergothioneine, l-ergothioneine]", "values": [{"measurement": "Urinary recovery of ergothioneine", "setting": "[2]", "result": "< 4", "unit": "%"}, {"measurement": "Cumulative amount of ergothioneine excreted in urine for 24 h (basal, endogenous)", "setting": "[3]; 1,25(OH)2D3-treated group", "result": 1880, "unit": "ng"}, {"measurement": "Basal plasma level of endogenous ergothioneine compared with control", "setting": "[3]; 1,25(OH)2D3-treated group, third day to sixth day of pretreatment", "result": "significantly increased"}, {"measurement": "Tissue partition coefficient (Kp), basal endogenous ergothioneine", "setting": "[3]; [6]", "result": "1.587 ± 0.929"}, {"measurement": "Tissue partition coefficient (Kp), basal endogenous ergothioneine", "setting": "[3]; brain, control rats", "result": "3.585 ± 0.447"}, {"measurement": "Cumulative amount of ergothioneine excreted in urine for 24 h (basal, endogenous)", "setting": "[3]; control group", "result": 3858, "unit": "ng"}, {"measurement": "Tissue partition coefficient (Kp), basal endogenous ergothioneine", "setting": "[3]; [7]", "result": "22.25 ± 15.27"}, {"measurement": "Tissue partition coefficient (Kp), basal endogenous ergothioneine", "setting": "[3]; heart, control rats", "result": "34.59 ± 7.01"}, {"measurement": "Tissue partition coefficient (Kp), basal endogenous ergothioneine", "setting": "[3]; [8]", "result": "20.56 ± 11.88"}, {"measurement": "Tissue partition coefficient (Kp), basal endogenous ergothioneine", "setting": "[3]; kidney, control rats", "result": "60.85 ± 10.93"}, {"measurement": "Decrease in Kp of basal endogenous ergothioneine after 1,25(OH)2D3 pretreatment", "setting": "[3]; kidneys", "result": 66.2, "unit": "%"}, {"measurement": "Tissue partition coefficient (Kp), basal endogenous ergothioneine", "setting": "[3]; liver, 1,25(OH)2D3-treated rats (n = 6)", "result": "106.7 ± 62.3"}, {"measurement": "Tissue partition coefficient (Kp), basal endogenous ergothioneine", "setting": "[3]; liver, control rats (n = 5)", "result": "224.4 ± 53.9"}, {"measurement": "Decrease in Kp of basal endogenous ergothioneine after 1,25(OH)2D3 pretreatment", "setting": "[3]; liver", "result": 52.4, "unit": "%"}, {"measurement": "Tissue partition coefficient (Kp), basal endogenous ergothioneine", "setting": "[3]; lung, 1,25(OH)2D3-treated rats", "result": "17.75 ± 11.47"}, {"measurement": "Tissue partition coefficient (Kp), basal endogenous ergothioneine", "setting": "[3]; lung, control rats", "result": "30.67 ± 6.68"}, {"measurement": "Tissue partition coefficient (Kp), basal endogenous ergothioneine", "setting": "[3]; [9]", "result": "4.471 ± 3.279"}, {"measurement": "Tissue partition coefficient (Kp), basal endogenous ergothioneine", "setting": "[3]; muscle, control rats", "result": "8.385 ± 1.141"}, {"measurement": "Decrease in Kp of basal endogenous ergothioneine after 1,25(OH)2D3 pretreatment", "setting": "[3]; muscle", "result": 46.7, "unit": "%"}, {"measurement": "Tissue partition coefficient (Kp), basal endogenous ergothioneine", "setting": "[3]; [10]", "result": "15.22 ± 7.87"}, {"measurement": "Tissue partition coefficient (Kp), basal endogenous ergothioneine", "setting": "[3]; spleen, control rats", "result": "42.50 ± 14.19"}, {"measurement": "Decrease in Kp of basal endogenous ergothioneine after 1,25(OH)2D3 pretreatment", "setting": "[3]; spleen", "result": 64.2, "unit": "%"}, {"measurement": "CL", "setting": "[4]; [11]", "result": "1.894 ± 0.733", "unit": "mL/min/kg"}, {"measurement": "MRT", "setting": "[4]; [11]", "result": "33.50 ± 20.07", "unit": "h"}, {"measurement": "Urinary recovery of ergothioneine within 24 h", "setting": "[4]; [11]", "result": 1.08, "unit": "%"}, {"measurement": "Vss", "setting": "[4]; [11]", "result": "3298 ± 959", "unit": "mL/kg"}, {"measurement": "AUC∞", "setting": "[4]; 2 mg/kg IV, 1,25(OH)2D3-treated rats (n = 6)", "result": "1198 ± 457", "unit": "µg·min/mL"}, {"measurement": "CL", "setting": "[4]; 2 mg/kg IV, control rats", "result": "3.729 ± 1.734", "unit": "mL/min/kg"}, {"measurement": "MRT", "setting": "[4]; 2 mg/kg IV, control rats", "result": "27.11 ± 17.31", "unit": "h"}, {"measurement": "Urinary recovery of ergothioneine within 24 h", "setting": "[4]; 2 mg/kg IV, control rats", "result": 3.89, "unit": "%"}, {"measurement": "Vss", "setting": "[4]; 2 mg/kg IV, control rats", "result": "4820 ± 1291", "unit": "mL/kg"}, {"measurement": "AUC∞", "setting": "[4]; 2 mg/kg IV, control rats (n = 7)", "result": "647.5 ± 327.5", "unit": "µg·min/mL"}, {"measurement": "Decrease in total clearance in 1,25(OH)2D3-treated rats", "setting": "[4]; 2 mg/kg IV, treated vs control", "result": 49, "unit": "%"}, {"measurement": "Increase in AUC∞ in 1,25(OH)2D3-treated rats", "setting": "[4]; 2 mg/kg IV, treated vs control", "result": 85, "unit": "%"}, {"measurement": "Tissue partition coefficient (Kp), IV exogenous ergothioneine", "setting": "[4]; [6]", "result": "2.909 ± 0.448"}, {"measurement": "Tissue partition coefficient (Kp), IV exogenous ergothioneine", "setting": "[4]; brain, control rats", "result": "4.799 ± 1.199"}, {"measurement": "Tissue partition coefficient (Kp), IV exogenous ergothioneine", "setting": "[4]; [7]", "result": "39.88 ± 10.04"}, {"measurement": "Tissue partition coefficient (Kp), IV exogenous ergothioneine", "setting": "[4]; heart, control rats", "result": "81.04 ± 37.23"}, {"measurement": "Fold change of Kp (exogenous versus endogenous basal)", "setting": "[4]; kidney, 1,25(OH)2D3-treated group", "result": 3.70, "unit": "fold"}, {"measurement": "Tissue partition coefficient (Kp), IV exogenous ergothioneine", "setting": "[4]; [8]", "result": "76.12 ± 47.89"}, {"measurement": "Fold change of Kp (exogenous versus endogenous basal)", "setting": "[4]; kidney, control group", "result": 3.13, "unit": "fold"}, {"measurement": "Tissue partition coefficient (Kp), IV exogenous ergothioneine", "setting": "[4]; kidney, control rats", "result": "190.7 ± 59.4"}, {"measurement": "Tissue partition coefficient (Kp), IV exogenous ergothioneine", "setting": "[4]; liver, 1,25(OH)2D3-treated rats (n = 6), 24 h after 2 mg/kg IV", "result": "237.3 ± 82.8"}, {"measurement": "Tissue partition coefficient (Kp), IV exogenous ergothioneine", "setting": "[4]; liver, control rats (n = 5), 24 h after 2 mg/kg IV", "result": "407.8 ± 113.9"}, {"measurement": "Tissue partition coefficient (Kp), IV exogenous ergothioneine", "setting": "[4]; lung, 1,25(OH)2D3-treated rats", "result": "38.61 ± 8.48"}, {"measurement": "Tissue partition coefficient (Kp), IV exogenous ergothioneine", "setting": "[4]; lung, control rats", "result": "57.37 ± 14.60"}, {"measurement": "Tissue partition coefficient (Kp), IV exogenous ergothioneine", "setting": "[4]; [9]", "result": "10.25 ± 3.90"}, {"measurement": "Tissue partition coefficient (Kp), IV exogenous ergothioneine", "setting": "[4]; muscle, control rats", "result": "19.43 ± 8.95"}, {"measurement": "Tissue partition coefficient (Kp), IV exogenous ergothioneine", "setting": "[4]; [10]", "result": "21.89 ± 2.34"}, {"measurement": "Tissue partition coefficient (Kp), IV exogenous ergothioneine", "setting": "[4]; spleen, control rats", "result": "70.56 ± 17.46"}, {"measurement": "Urinary recovery of ergothioneine", "setting": "[5]", "result": "< 4", "unit": "%"}]}]}
